# beta cell repl: inducers of MIN6 beta-cell proliferation, primary screen, ATP luminescence, uHTS | AID 2380, 2010 | proliferation, % at 10 µM | MIN6 cells proliferation, ATPlite luminescence, 48 h; cells starved in 0.2% serum; 100% = growth in 10% serum | 0.29% of 330,000 active;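 active means compounds whose signal lies at least 3.5 SD above the mean of all wells on their plate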;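 further: 0% = DMSO-treated cells in low-serum medium and 100% = 10% serum control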
# MT1-MMP act inh: blockers of MT1-MMP proenzyme processing, primary screen, HT1080 RFP-PRO-GFP cells, GFP/RFP fluorescence; Matrix metalloproteinase-14 (Homo sapiens), P50281; GFP/RFP ratio fluorescence, overnight; percent of plate control window, DMSO zero; GFP/RFP ratio change, % at 20 µM; 0.061% of 360,000 active;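 active means GFP/RFP ratio change of at least 30% with cell ATP level not reduced by more than half and red fluorescence within 50% of control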
#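 Test system: HT1080 cells expressing an RFP-PRO-GFP fluorescent reporter construct / Compound dosing: single-point 20 µM compound, 1% DMSO / Schedule: cells overnight before dosing, compound overnight, 37 °C, 5% CO2 / Evaluation: GFP/RFP fluorescence ratio / Control set: DMSO and RFP-L50D-GFP cell wells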
# SKN-1 inh: suppressors of acrylamide-induced Pgst-4::GFP reporter in worms, primary screen, SKN-1 inhibitor project, whole organism, uHTS, GFP/RFP fluorescence ratio, strain VP596. C. elegans VP596 Pgst-4::GFP/RFP ratio, 24 h. inhibition, % at 21.8 µM. 0.49% of 360,000 active. AID 624304, 2012;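 active means interference check ratio from 0.5 to 1.5 plus GFP to RFP signal ratio inhibition reaching or exceeding a fixed threshold, cut at about 30% in these data, passing the limit was not always enough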
# MsrA inh: bovine MsrA enzyme inhibitors, primary screen, biochemical, absorbance, HTS; inhibition, % at 15.5 µM; 0.75% of 360,000 active; AID 651718, 2012; purified bovine MsrA, absorbance read-out; in the data active means inhibition above about 4.5%;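 further: 0% = vehicle wells with enzyme and 100% = reference inhibitor wells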
# bovine MsrA act: bovine MsrA enzyme activators, primary screen, biochemical, absorbance, HTS; Methionine sulfoxide reductase A (Bos taurus); purified bovine MsrA, absorbance read-out; activation, % at 10.6 µM; 0.3% of 360,000 active; in the data active means activation above about 7.5%;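 further: 0% = vehicle and 100% = reference activator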
# DAGLB inhibitor: DAGLB lipase inhibitors, primary screen, biochemical, fluorescence, HTS; Diacylglycerol lipase-beta (Homo sapiens), Q8NCG7; HEK293T DAGLB membrane lysate, EnzChek fluorogenic substrate; inhibition, % at 5.17 µM; 0.059% of 340,000 active; in the data active means inhibition above about 34%;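 further: 0% = enzyme with vehicle and 100% = wells lacking enzyme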
# Target sequence (Q8NCG7 whole entry, looked up): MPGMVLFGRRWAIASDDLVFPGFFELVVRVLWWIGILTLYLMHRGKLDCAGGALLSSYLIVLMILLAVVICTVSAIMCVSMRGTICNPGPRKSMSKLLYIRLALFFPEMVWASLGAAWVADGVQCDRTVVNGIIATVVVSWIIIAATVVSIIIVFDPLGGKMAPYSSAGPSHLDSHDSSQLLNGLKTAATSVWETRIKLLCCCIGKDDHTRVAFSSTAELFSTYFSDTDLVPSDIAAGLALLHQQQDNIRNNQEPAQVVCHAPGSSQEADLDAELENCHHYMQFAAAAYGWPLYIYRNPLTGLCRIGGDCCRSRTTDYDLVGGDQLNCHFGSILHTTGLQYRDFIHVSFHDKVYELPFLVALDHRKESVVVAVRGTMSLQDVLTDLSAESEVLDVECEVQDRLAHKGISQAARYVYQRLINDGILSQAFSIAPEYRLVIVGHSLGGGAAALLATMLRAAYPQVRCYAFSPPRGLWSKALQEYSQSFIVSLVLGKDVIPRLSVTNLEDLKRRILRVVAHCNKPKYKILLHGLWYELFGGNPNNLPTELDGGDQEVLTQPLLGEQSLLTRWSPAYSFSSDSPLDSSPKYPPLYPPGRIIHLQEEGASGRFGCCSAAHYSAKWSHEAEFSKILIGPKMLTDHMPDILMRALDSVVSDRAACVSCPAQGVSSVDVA
# * hit, by the source's call; nt = no result given. Shown are actives, neighbours in structure and some others; about 1.8% of the full set was active somewhere.
SMILES,beta cell repl,MT1-MMP act inh,SKN-1 inh,MsrA inh,bovine MsrA act,DAGLB inhibitor
CC1=C(c2ccccc2)CCC1=O,4,-4,5,1,-3,1
COC(=O)C1=C(C)N(Cc2ccccc2C(F)(F)F)C(=NCc2ccc(OC)cc2)NC1c1cccc(F)c1 (stereo not drawn),nt,nt,nt,0,nt,nt
Oc1ccc(/C=N/NC(=S)Nc2cccnc2)c(O)c1O,nt,-5,10,4,-4,3
C=CCn1c(N)c(C(=O)Nc2ccc(C)c(C)c2)c2nc3ccccc3nc21,-3,-5,40*,-1,-6,-3
COC(=O)C1CC2(C(=O)OC)CC(C(=O)OC)(CC(C(=O)OC)C2=O)C1=O (stereo not drawn),nt,-1,16,0,-2,-3
COc1ccc(C(=O)Nc2c(N)nc(SCC(=O)NCC3CCCO3)[nH]c2=O)cc1 (stereo not drawn),1,-9,0,0,-1,-2
CC1CN(C(=O)COC(=O)c2ccc(O)cc2)CC(C)O1 (stereo not drawn),1,-1,-15,0,-8,-3
COc1ccc2c(c1)Cc1sc(NC(=O)c3ccccc3)nc1-2,-2,-2,42*,1,-1,-1
C#CCOC(=O)CCCNc1ccc([N+](=O)[O-])cc1[N+](=O)[O-],-3,0,-25,3,-5,4
O=C1CC2c3cc(-c4cc5ccccc5o4)ccc3CCN2C(=O)CN1Cc1ccccc1 (stereo not drawn),nt,nt,nt,2,nt,nt
CS(=O)(=O)c1ccc2nc(NC(=O)c3ccc(Cn4cc(Br)cn4)o3)sc2c1,2,2,-10,5.4*,-7,1
Cc1ccc(NC(=O)/C(C#N)=C/c2cccs2)c(C)c1,-3,-6,-4,1,2,-5
CC(/C=N\NC(=O)c1cccnc1)c1ccccc1 (stereo not drawn),-1,5,13,1,-10,1
COc1ccccc1-c1cc(C(F)(F)F)n2ncc(S(=O)(=O)c3ccccc3)c2n1,-2,-4,5,9.4*,-11,1
C[C@@H]1CN([C@@H](C)CO)C(=O)CCCn2cc(nn2)CO[C@H]1CN(C)C(=O)Nc1ccc(C(C)(C)C)cc1,nt,nt,nt,-1,nt,nt
COc1ccccc1C(=O)Nc1ccc(Br)c2cccnc12,-1,-3,39*,0,-1,-9
CCOc1nc(-c2ccncc2)nc2ccccc12,6,-7,39*,0,0,0
O=C(O)CCN=C1CCCc2ccccc2N1,-2,-4,2,0,-5,-2
O=C(Cc1c[nH]c2ccccc12)N/N=C/c1ccc(F)cc1,0,4,4,-1,-3,1
Clc1ccc(N2CCN(/N=C/c3cccnc3)CC2)cc1,2,4,66*,1,-4,-1
COc1ccc(NC(=O)COc2cccc3c2CCNC3=O)cc1,-3,1,14,0,1,0
Cc1ccc2nc(Nc3nc(CSc4nnnn4-c4ccccc4)cc(=O)[nH]3)nc(C)c2c1,-3,-1,35*,-1,0,0
O=C(Nc1nc2c(ccc3ccccc32)s1)c1ccco1,-3,-9,81*,1,-8,-9
Cc1ccc(C(=O)N2CCC3CC2c2cc(-c4ccc5c(c4)OCO5)ccc23)cc1 (stereo not drawn),nt,-1,-5,-2,-1,-4
O=C(O)CC(Sc1ccc(Cl)cc1)C(=O)Nc1ccccc1 (stereo not drawn),nt,nt,nt,0,nt,nt
SMILES,beta cell repl,MT1-MMP act inh,SKN-1 inh,MsrA inh,bovine MsrA act,DAGLB inhibitor
Cc1ccccc1NC(=O)c1sc(Cl)nc1-c1ccccc1,-1,7,9,0,-1,-7
COc1cc(/C=N/NC(=O)c2sc(N)c(C#N)c2C)ccc1O,1,-4,-11,8.4*,-16,5
O=C(Nc1cc(-c2ccccc2)[nH]n1)c1ccccc1,-3,-1,37*,0,0,3
CN(C)S(=O)(=O)c1cccc(NC(=O)c2cc(=O)[nH]c(=O)[nH]2)c1,-1,-1,-24,2,-1,1
COc1ccc(-c2cc(C(=O)Nc3c(C)n(C)n(-c4ccccc4)c3=O)c3ccccc3n2)c(OC)c1,-3,-4,36*,2,-5,0
COC(=O)[C@]12C[C@H](CC(=O)N3CCOCC3)C(=O)N(Cc3ccc4c(c3)OCO4)C1=C[C@H](C(C)(C)C)O[C@@H]2C,nt,nt,nt,-1,nt,nt
N=c1c(C(=O)NCc2ccccc2)cc2c(=O)n3ccccc3nc2n1Cc1ccco1,-3,-11,37*,-1,-2,7
COc1ccccc1C(=O)Nc1ccc2c(c1)nc(CCNC(=O)c1ccccc1)n2C,0,-1,42*,1,-3,nt
COc1ccc(C(=O)c2c(C(F)(F)F)oc3c2C(=O)c2ccccc2C3=O)cc1OC,-4,-3,-5,47*,1,1
COc1ccc(C(=O)NCCS(=O)(=O)N2CCCC2)cc1,0,1,14,-1,-1,-3
CC(=O)C1=C(C)N(Cc2ccc(Br)cc2)C(=S)NC1c1cccc(Cl)c1 (stereo not drawn),nt,nt,nt,1,nt,nt
CC(C)(C)C(=O)NCCCc1nc2ccccc2n1CCCOc1ccc(Cl)cc1,-2,-13,17,0,10*,-1
CCC1(C)Cc2ccccc2-c2nc(NCCO)n(-c3ccc(C)cc3)c(=O)c21 (stereo not drawn),1,-9,38*,2,-1,-1
C[C@@H]1CN([C@H](C)CO)C(=O)c2cc(NC(=O)Nc3ccc(F)cc3)ccc2O[C@@H](C)CCCCO[C@@H]1CN(C)C(=O)CCCN(C)C,nt,nt,nt,-1,nt,nt
CN(C)c1ccc(C2N3CC4(C)CN2CC(C)(C3)C4O)cc1 (stereo not drawn),0,-1,-14,5.5*,-10,-3
CCOC(=O)C(C)N1N=C(/C=C/c2ccc(OC)cc2)CCC1=O (stereo not drawn),0,1,-14,6.1*,-8,-6
Cc1cc(NCc2ccccn2)ccc1Br,-3,11,2,0,-11,1
COc1ccc(/C=N/NC(=S)Nc2cccc(C(=O)O)c2)cc1,-1,1,0,4,-6,-2
O=C(/C=C/c1ccc2c(c1)OCO2)Nc1nc(-c2ccccc2)cs1,-2,-16,0,4.8*,-3,-1
N#CCOC(=O)/C=C/c1ccc2c(c1)OCO2,-1,2,-7,7.0*,-6,-3
Cc1ccc(N2C(=O)c3cccc4c([N+](=O)[O-])ccc(c34)C2=O)c2cccnc12,-6,-147,-3,1,-4,-1
CCOc1ccc(NC(=O)c2ccc3[nH]c(=O)c(=O)[nH]c3c2)cc1,-1,-1,22,4.6*,-3,-1
Cc1ccc(CNC(=O)CCS(=O)(=O)c2ccc3c(c2)NC(=O)CS3)cc1,-3,-4,12,0,3,0
c1ccc(-c2ccc(-c3ccncn3)cc2)cc1,-1,0,56*,0,-1,-2
O=C(Cc1cccs1)Nc1ccccc1F,-2,0,5,1,0,-4
Cc1cccc(C)c1OCC(O)CN(Cc1ccccc1O)C1CCCCC1 (stereo not drawn),-6,-20,37*,0,-4,-6
O=C(Nc1ccc(OC(F)F)c(Cl)c1)c1ccccn1,-2,3,59*,0,-11,-1
